Data as given in ChEMBL document CHEMBL4513216, “Probing the Open Global Health Chemical Diversity Library for Multistage-Active Starting Points for Next-Generation Antimalarials” (ACS Infect Dis, 2020).

Assay: Toxicity liver stage against HepG2, at 10uM
Format: cell-based
Design: test concentration 10 uM, cell line HepG2-A16-CD81EGFP
Settings: human, HepG2-A16-CD81EGFP cells; read-out: INHIBITION
In short: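 Uninfected HepG2-A16-CD81EGFP cells, 3 × 10^3 per well, 1536-well, plated on prespotted compound at 10 μM final, parasite-free screening media added to match infected plates; puromycin 10 μM positive, DMSO 0.5% negative; run in parallel with 48 h PbLuc assay at 37 °C, 5% CO2; viability by CellTiter-Glo luminescence, normalized to controls.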

SMILES	cytotoxicity at 10 µM
O=C(NCC1CC1)C1CCC2(CCN(C(=O)c3ccccn3)CC2)O1 (configuration not stated)	9.74%
NCC1(c2cccc(Br)c2)CCOCC1	-8.45%
CCc1noc(CN(CC)C(=O)CC2C(=O)NCCN2CC(C)(C)C)n1 (configuration not stated)	1.83%
CN(Cc1ccsc1)C(=O)Nc1cccnc1N1CCCC1	-4.37%
CC(C#N)(NC(=O)c1ccc(C#N)cc1)C1CC1 (configuration not stated)	-3.67%
Cc1noc(CNC(=O)NCC2(C)CCCc3ccccc32)n1 (configuration not stated)	-1.17%
CN(Cc1ccncc1)C1COC2(CCN(c3ncc(F)cn3)CC2)C1 (configuration not stated)	6.95%
CC(C)Cc1noc(CN2CCOCC2C)n1 (configuration not stated)	2.8%
Cc1nc[nH]c1-c1nccn1-c1ccc(C(N)=O)c(N2CCCC2)c1	6.23%
CC(C)(C(=O)NCc1n[nH]c(=O)[nH]1)c1ccc(F)cc1	7.52%
N#CC1(NC(=O)Cn2nnc(-c3cc4ccccc4o3)n2)CCCC1	0.696%
CCn1ncc(C(=O)N2CCCN(CCCc3ccccc3)CC2)c1C	-2.62%
O=C(CN1CCNC1=O)N1CCc2nnc(-c3ccccc3)n2CC1	-46.1%
O=C1CC[C@H]2[C@H](CCN2c2ccccn2)N1CC1CCOCC1	-36.4%
CS(=O)(=O)NC[C@]12COC[C@H]1CN(C(=O)C1CCCCC1)C2	3.34%
CC(C)n1cc(CN2CCCN(C(=O)c3nccnc3N)CC2)cn1	7.13%
COCCC(=O)NCC(O)c1c(F)cccc1F (configuration not stated)	-2.38%
Fc1ccc(NC2CCCN(Cc3ccncc3)C2)cc1 (configuration not stated)	3.58%
Cc1ccnc(OC[C@@]23CCO[C@@H]2CCN(c2ncc(F)cn2)C3)n1	10.9%
CCO[C@@H]1CCN(C(=O)c2cnc(C)cn2)[C@@H]1Cc1cnn(C)c1	-72.7%
CC(C)(C)n1cc(C2=CCN(CCc3ccccc3)CC2)cn1	14.3%

SMILES	cytotoxicity at 10 µM
Cc1c(NCc2ccccc2C#N)cccc1-n1cnnn1	15.4%
CCCN1CCC(NCc2ccncc2)CC1	-6.79%
Cc1ccccc1OCC1CCCN(C(=O)Cc2c[nH]c(=O)[nH]c2=O)C1 (configuration not stated)	-136%
CN1CCN(C(=O)c2cccc(OCc3cscn3)c2)CC1	-6.18%
Cc1nnc(CN(C)CC(=O)NC(C)(C)c2ccc(F)cc2)n1C	-4.25%
CCNc1cc2c(nn1)CCN(C(=O)Cc1ccc(C)nc1)C2	-3.63%
CC(C)NC(=O)c1cc2c(s1)CCN2C(=O)CN(C)C	1.94%
CCN1CCC2(COCc3cnc(-c4cccnc4)nc32)C1 (configuration not stated)	4.04%
Clc1ccc2cccnc2c1CN1CCCCC1Cn1cncn1 (configuration not stated)	7.63%
CCCS(=O)(=O)N1CCOC2(CCCN(c3ccccn3)C2)C1 (configuration not stated)	4.23%
COCCN1CCN(CC(=O)N(C)Cc2ccc(F)cc2)CC1C (configuration not stated)	-145%
CCn1c(N)nc2cc(C(=O)N3CCCN(C)CC3)cnc21	-2.43%
CC(C)c1ccc(C(C)NC(=O)N2CCC(n3cncn3)CC2)cc1 (configuration not stated)	-6.18%
O=C(NC1CC1)c1ccc(SCc2cscn2)cc1	1.26%
Cc1cc(NCC(=O)NCC(F)(F)F)nc(-c2ccncc2)n1	6.45%
Cc1nnc2n1CCN(Cc1csc(-c3ncccn3)n1)C2	-38.1%
O=C(Nc1ccc(Br)cc1F)c1cc(CN2CCOCC2)on1	6.39%
CCN(C1CCN(Cc2ncc(C(C)(C)C)o2)CC1)S(C)(=O)=O	-4.15%
O=C(c1cnccn1)N1C[C@@H]2CCN(c3cnccn3)C[C@@H]2C1	-100%
Cn1ccc(CNC(=O)N2CCCC3(C2)OCCO3)c1	7.6%
O=C(c1cccc2ccnn12)N1CCCC1Cn1cccn1 (configuration not stated)	-126%

SMILES	cytotoxicity at 10 µM
CC(C)(C)S(=O)(=O)CCNC(=O)c1ccc2cc[nH]c2c1	-2.61%
CC(C)c1nc(CN2CCCC(Cn3cncn3)C2)cs1 (configuration not stated)	-12.9%
O=C(CN1CCCC(Cn2cncn2)C1)NCCc1cccs1 (configuration not stated)	-17.6%
CC(C)NC(=O)N1CCCn2cnc(CN3CCCC3=O)c2C1	17.4%
c1cnc(N2CCOCC3(CCCN(Cc4cccs4)C3)C2)nc1 (configuration not stated)	-68.3%
Cc1ccc2c(c1)SCC(=O)N2Cc1noc(C2CCCO2)n1 (configuration not stated)	-0.0938%
Cc1cc(C)n(CC2CN(CC(=O)Nc3c(C)n[nH]c3C)CCO2)n1 (configuration not stated)	-9.86%
COCCc1noc(CN2CCCc3cccc(OC)c32)n1	5.52%
COCc1cccc(CNCc2c(C(C)C)nn(C)c2N(C)C)c1	-7.16%
CC(C)Cn1cncc1CNC1CCSCC1	-4.11%
O=C(c1ccoc1)N1C[C@@H]2CN(c3ncccn3)C[C@@H]2C1	-5.3%
CCCc1noc(C2CCCCN2C(=O)C2CCCC2)n1 (configuration not stated)	-35.8%
CN(C)c1ccc(C(=O)N2CCCC2c2cnn(C)c2)cn1 (configuration not stated)	-1.83%
c1cn(CC2CCOCC2)c(-c2cc(CN3CCCC3)cs2)n1	-2.96%
CC1(C)CC2(CCO1)NC(=O)c1cc(Br)ccc1-n1nnnc12 (configuration not stated)	5.97%
O=C(c1cc(F)cc(F)c1)N1CCC2(CC1)CC2	5.04%
CCc1nccn1CC(=O)N1C[C@@H]2CC[C@H]1CN(S(=O)(=O)N(C)C)C2	-6.38%
CCSc1cc(C(=O)NCC(C)(C)N(C)C)ccn1	-13.4%
Cc1nc(C)n(CC2CN(c3ccc(C#N)cn3)CCO2)n1 (configuration not stated)	-10.5%
CCN1CC(CN(C)Cc2nc(-c3cccc(Cl)c3)oc2C)CC1=O (configuration not stated)	6.9%
CNCc1cn(C[C@H]2CC3CCN2C[C@@H]3C(=O)Nc2ccccc2)nn1 (some centres not stated)	-0.288%

SMILES	cytotoxicity at 10 µM
CC(=O)N1[C@H](Cn2cncn2)C[C@@H]2CN(c3ccc(C)nn3)CC[C@@H]21	-13.4%
O=C(CO[C@@H]1CC[C@H]2[C@H]1OCCN2Cc1ccccn1)N1CCCC1	-3.98%
Cc1cc(N(C)C)nc(C2(C)CCCN2C(=O)c2ccccc2)n1 (configuration not stated)	-27.4%
COc1c(C2CCCN2C(=O)c2csc(C(C)C)n2)c(C)nn1C (configuration not stated)	-8.26%
CCc1ccc(CN(C)C(=O)c2ccc(CSc3nnc[nH]3)o2)nc1	-2.19%
CC(C(=O)NC1CCCC1)S(=O)(=O)Cc1noc(C(C)(C)C)n1 (configuration not stated)	-9.41%
CN1CCc2ccc(NCc3cscn3)cc2C1=O	-2.43%
Cn1nnc2c(N3CC(C(=O)NCCC4=CCCCC4)C3)ncnc21	8.41%
COc1cccn(CC(=O)N2CCCC3(CCCO3)CC2)c1=O (configuration not stated)	0.955%
COC[C@@H]1CCC[C@]12CN(S(=O)(=O)c1cn(C)cn1)CCO2	4.06%
Cc1ccccc1SCC(=O)NS(=O)(=O)c1ccc2c(c1)OCCO2	-1.22%
c1cnn(CC2CN(Cc3nc(C4CC4)no3)CCO2)c1 (configuration not stated)	-27.6%
Cn1cc(N2C[C@@H]3CN(CC4CCOCC4)C[C@@H]3C2=O)cn1	11.1%
Cc1cccnc1CNCC1(O)CCCN(CC2CCC2)C1=O (configuration not stated)	-5.51%
CN(C(=O)NCc1nccn1CCc1ccccc1)C1CCC1	1.96%
Cc1noc(C)c1CN1CC2(CCCCN2C)CC1=O (configuration not stated)	2.75%
N#Cc1ccc(C(=O)N2CCC(Oc3ccc(C#N)cn3)CC2)cc1	7.92%
O=C(Nc1cccc(CN2CCOC2=O)c1)N1CCSCC1	-11.3%
COc1cc(CCC(=O)NC2CC2)ccc1OCC(F)(F)F	-8.35%
